Data published in PubChem BioAssay AID588768 (The Scripps Research Institute Molecular Screening Center, 2011).
Activity calls are given as the source filed them.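 How the source made its calls: active means cytotoxic, with CC50, the dose killing half the cells, at or below 5 µM in either medium; inactive means CC50 above 5 µM in every panel.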

Assay: HEK293T cell viability reduction – WST-1 absorbance, serum-free and serum media, powder, cytotoxicity control for pPAFAH inhibitor project, dose response (AID 588768)
In short: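 Test system: 293T HEK cells | Medium: DMEM with or without 10% FCS | Timing: 48 h exposure at 37 °C | Repeats: Five replicates per concentration | Read-out: CC50 from three-parameter sigmoidal fit of percent cell viability | Measured by: WST-1 colorimetric absorbance | Compound dosing: 7-point 1:5 series up to 50 µM | Control set: no-compound cells high, no-cell wells low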

| SMILES | CC50 (with 10% FCS) | CC50 (without serum) |
| --- | --- | --- |
| Cc1cc(N2CCN(C(=O)Oc3ccc([N+](=O)[O-])cc3)CC2)c2ccccc2n1 | 13 µM (inactive) | 0.061 µM |
| Cc1cc(N2CCN(C(=O)Oc3ccc(-c4ccccc4)cn3)CC2)c2ccccc2n1 | 35 µM (inactive) | 6.7 µM (inactive) |
| Cc1cc(N2CCN(C(=O)Oc3ccc(-c4ccccc4)cc3)CC2)c2ccccc2n1 | 12 µM (inactive) | 1.8 µM |
